Measurements published in ChEMBL document CHEMBL2046296, “Synthesis and antidepressant activity of arylalkanol-piperidine derivatives as triple reuptake inhibitors” (Eur J Med Chem, 2012).

Key:
[1] = target: T1, Muscarinic acetylcholine receptor M2 (Homo sapiens) (UniProt P08172); assay: Displacement of [3H]AF-DX384 from M2 receptor at 10 uM
T1 sequence (whole entry): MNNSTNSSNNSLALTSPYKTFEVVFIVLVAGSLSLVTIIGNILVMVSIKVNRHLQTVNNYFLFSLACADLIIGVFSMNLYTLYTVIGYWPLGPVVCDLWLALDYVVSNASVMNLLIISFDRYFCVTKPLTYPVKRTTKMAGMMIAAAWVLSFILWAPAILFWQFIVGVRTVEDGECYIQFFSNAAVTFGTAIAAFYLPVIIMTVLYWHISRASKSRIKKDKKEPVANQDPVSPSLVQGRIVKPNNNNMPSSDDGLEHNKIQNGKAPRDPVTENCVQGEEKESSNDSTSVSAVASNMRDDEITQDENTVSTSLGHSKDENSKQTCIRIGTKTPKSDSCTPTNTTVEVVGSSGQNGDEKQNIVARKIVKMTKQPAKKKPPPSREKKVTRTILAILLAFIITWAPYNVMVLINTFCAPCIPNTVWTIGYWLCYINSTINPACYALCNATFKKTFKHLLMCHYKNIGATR
Method in brief: (§1)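 Radioligand binding panel run by a contract lab (CEREP). Percent inhibition of specific radioligand binding was measured at a single primary test concentration of 10.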

[2] = target: D(3) dopamine receptor (Homo sapiens) (UniProt P35462); assay: Displacement of [3H]Methylspiperone from human recombinant dopamine D3 receptor expressed in CHO cells at 10 uM after 60 mins by liquid scintillation counting; assay type: cell-based; method in brief: as §1
D(1A) dopamine receptor = D(1A) dopamine receptor (Homo sapiens, UniProt P21728); assay: Displacement of [3H]SCH23390 from dopamine D1 receptor at 10 uM; method in brief: as §1
[3] = target: Histamine H1 receptor (Cavia porcellus) (UniProt P31389); assay: Displacement of [3H]Pyrilamin from guinea pig histamine H1 receptor at 10 uM after 10 mins by liquid scintillation counting; method in brief: as §1
Mus musculus [4] = assay: Antidepressant activity in mouse assessed as decrease in immobility at 20 mg/kg, po administered 30 mins prior to testing by tail suspension test relative to vehicle control; assay type: functional; set-up: scale not given: the % may be the effect or the level left
Method in brief: (§2)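 Oral doses of 10–50 mg/kg (three doses) were given once, 30 min before testing. Mice were hung by adhesive tape 1 cm from the tail tip, 75 cm above the tabletop. Immobility was recorded for 5 min, scored blind, 10–12 mice per group, against vehicle controls. One-way ANOVA with Scheffe post hoc test; p<0.05 significant.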

[5] = target: T2, Muscarinic acetylcholine receptor M1 (Homo sapiens) (UniProt P11229); assay: Displacement of [3H]pirenzepine from human recombinant M1 receptor expressed in CHO cells at 10 uM after 60 mins by liquid scintillation counting; assay type: cell-based; method in brief: as §1
T2 sequence (whole entry): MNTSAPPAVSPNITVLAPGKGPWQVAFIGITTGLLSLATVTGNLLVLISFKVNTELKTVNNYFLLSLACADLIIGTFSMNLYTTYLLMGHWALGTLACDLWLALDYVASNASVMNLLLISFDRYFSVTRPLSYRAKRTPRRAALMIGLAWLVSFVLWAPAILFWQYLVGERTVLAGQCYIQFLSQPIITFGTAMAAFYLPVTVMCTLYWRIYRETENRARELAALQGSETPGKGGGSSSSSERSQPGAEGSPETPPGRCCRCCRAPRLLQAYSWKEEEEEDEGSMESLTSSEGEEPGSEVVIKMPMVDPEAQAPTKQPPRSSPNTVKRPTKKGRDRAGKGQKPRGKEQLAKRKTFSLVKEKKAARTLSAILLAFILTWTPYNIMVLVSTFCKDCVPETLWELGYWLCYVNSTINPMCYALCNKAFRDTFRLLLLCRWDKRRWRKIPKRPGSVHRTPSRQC

[6] = target: T3, 5-hydroxytryptamine receptor 3A (Homo sapiens) (UniProt P46098); assay: Displacement of [3H]BRL43694 from human recombinant 5HT3 receptor expressed in CHO cells at 10 uM after 60 mins by liquid scintillation counting; assay type: cell-based; method in brief: as §1
T3 sequence (whole entry): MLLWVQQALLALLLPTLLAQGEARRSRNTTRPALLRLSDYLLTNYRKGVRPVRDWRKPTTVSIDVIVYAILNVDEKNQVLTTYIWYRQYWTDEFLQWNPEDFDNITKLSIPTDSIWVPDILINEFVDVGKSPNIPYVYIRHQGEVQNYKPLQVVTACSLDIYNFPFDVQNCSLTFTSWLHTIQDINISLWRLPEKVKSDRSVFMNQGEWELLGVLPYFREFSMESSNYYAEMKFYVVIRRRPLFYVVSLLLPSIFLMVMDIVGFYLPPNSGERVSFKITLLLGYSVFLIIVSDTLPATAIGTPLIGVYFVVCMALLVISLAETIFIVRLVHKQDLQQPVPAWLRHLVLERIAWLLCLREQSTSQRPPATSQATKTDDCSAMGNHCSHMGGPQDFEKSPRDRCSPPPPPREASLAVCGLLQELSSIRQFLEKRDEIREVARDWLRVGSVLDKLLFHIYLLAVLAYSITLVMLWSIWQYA

[7] = target: 5-hydroxytryptamine receptor 6 (Homo sapiens) (UniProt P50406); assay: Displacement of [3H]LSD from human recombinant 5HT6 receptor expressed in HEK293 cells at 10 uM after 60 mins by liquid scintillation counting; assay type: cell-based; method in brief: as §1
[8] = target: 5-hydroxytryptamine receptor 1B (Homo sapiens) (UniProt P28222); assay: Displacement of [I125]CYP from 5HT1B receptor at 10 uM; method in brief: as §1
[9] = target: D(2) dopamine receptor (Homo sapiens) (UniProt P14416); assay: Displacement of [3H]Methylspiperone from dopamine D2 receptor at 10 uM; method in brief: as §1
[10] = target: Sodium-dependent serotonin transporter (Homo sapiens, UniProt P31645); assay: Inhibition of [3H]serotonin uptake at human SERT expressed in HEK293 cells after 10 min by scintillation counting
Mus musculus [11] = assay: Toxicity in mouse assessed as increase in locomotor activity at 50 mg/kg, po up to 5 mins relative to vehicle treated control; assay type: organism-based; set-up: dose 50 mg/kg, route oral; settings: in vivo
Method in brief: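 Mice were dosed orally at 50 mg/kg and 30 min later placed singly in new 35×35×35 cm plastic cages under dim light with sound attenuation. Activity was logged by a monitoring apparatus at intervals up to 30 min, and the 5 min point was analysed. Mean ± SEM; one-way ANOVA, Scheffe post hoc, versus control.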

[12] = target: Sodium-dependent dopamine transporter (Homo sapiens, UniProt Q01959); assay: Inhibition of [3H]dopamine uptake at human DAT expressed in HEK293 cells after 10 mins by scintillation counting
Mus musculus [13] = assay: Antidepressant activity in mouse assessed as decrease in immobility at 10 mg/kg, po administered 30 mins prior to testing by tail suspension test relative to vehicle control; assay type: functional; set-up: scale not given: the % may be the effect or the level left; method in brief: as §2
[14] = target: Sodium-dependent noradrenaline transporter (Homo sapiens, UniProt P23975); assay: Inhibition of [3H]noradrenaline uptake at human NET expressed in HEK293 cells after 10 mins by scintillation counting
[15] = target: Beta-1 adrenergic receptor (Homo sapiens) (UniProt P08588); assay: Displacement of [3H](-)CGP12177 beta1 adrenergic receptor at 10 uM; method in brief: as §1
Chain of Beta-1 adrenergic receptor (Homo sapiens) (P08588 whole entry, looked up): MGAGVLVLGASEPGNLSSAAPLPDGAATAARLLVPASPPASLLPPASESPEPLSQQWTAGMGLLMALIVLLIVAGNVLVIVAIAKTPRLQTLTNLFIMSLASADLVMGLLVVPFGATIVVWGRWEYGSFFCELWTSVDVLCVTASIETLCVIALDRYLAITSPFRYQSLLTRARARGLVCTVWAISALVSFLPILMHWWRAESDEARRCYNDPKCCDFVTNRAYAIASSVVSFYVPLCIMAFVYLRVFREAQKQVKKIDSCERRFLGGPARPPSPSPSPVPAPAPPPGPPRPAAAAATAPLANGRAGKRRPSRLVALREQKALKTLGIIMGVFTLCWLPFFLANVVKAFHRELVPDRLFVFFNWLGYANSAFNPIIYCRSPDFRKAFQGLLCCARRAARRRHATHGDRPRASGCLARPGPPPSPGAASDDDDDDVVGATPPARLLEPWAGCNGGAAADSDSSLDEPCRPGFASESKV

Chain of Sodium-dependent serotonin transporter (P31645 whole entry): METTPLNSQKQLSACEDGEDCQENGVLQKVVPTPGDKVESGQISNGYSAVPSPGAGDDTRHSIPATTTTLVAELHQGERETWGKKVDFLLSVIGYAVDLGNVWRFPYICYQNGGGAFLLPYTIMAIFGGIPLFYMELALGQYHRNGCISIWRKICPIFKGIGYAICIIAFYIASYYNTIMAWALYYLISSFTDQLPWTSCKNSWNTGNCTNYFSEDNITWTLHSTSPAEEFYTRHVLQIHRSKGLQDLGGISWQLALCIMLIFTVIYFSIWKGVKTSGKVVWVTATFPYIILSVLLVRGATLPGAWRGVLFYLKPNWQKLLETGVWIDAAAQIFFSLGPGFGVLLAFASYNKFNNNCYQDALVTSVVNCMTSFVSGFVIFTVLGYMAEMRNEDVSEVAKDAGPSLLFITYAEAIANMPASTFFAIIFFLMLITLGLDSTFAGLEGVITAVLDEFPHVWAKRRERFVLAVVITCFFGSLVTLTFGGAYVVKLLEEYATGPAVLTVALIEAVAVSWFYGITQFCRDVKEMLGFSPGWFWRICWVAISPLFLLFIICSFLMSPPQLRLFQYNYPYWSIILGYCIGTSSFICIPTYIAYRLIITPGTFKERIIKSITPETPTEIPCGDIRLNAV
Chain of 5-hydroxytryptamine receptor 6 (Homo sapiens) (P50406 whole entry): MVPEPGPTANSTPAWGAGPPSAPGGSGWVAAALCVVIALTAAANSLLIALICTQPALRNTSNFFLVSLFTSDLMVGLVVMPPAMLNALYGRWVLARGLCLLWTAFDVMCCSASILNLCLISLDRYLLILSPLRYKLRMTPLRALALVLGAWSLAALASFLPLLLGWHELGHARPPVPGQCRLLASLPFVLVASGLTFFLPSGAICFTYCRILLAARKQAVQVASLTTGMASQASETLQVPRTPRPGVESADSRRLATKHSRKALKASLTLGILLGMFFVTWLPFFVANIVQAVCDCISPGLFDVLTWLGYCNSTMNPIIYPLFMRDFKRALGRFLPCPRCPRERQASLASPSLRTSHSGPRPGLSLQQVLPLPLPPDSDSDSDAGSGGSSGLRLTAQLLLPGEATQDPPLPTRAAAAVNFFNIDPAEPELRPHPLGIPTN
Chain of Sodium-dependent dopamine transporter (Q01959 whole entry): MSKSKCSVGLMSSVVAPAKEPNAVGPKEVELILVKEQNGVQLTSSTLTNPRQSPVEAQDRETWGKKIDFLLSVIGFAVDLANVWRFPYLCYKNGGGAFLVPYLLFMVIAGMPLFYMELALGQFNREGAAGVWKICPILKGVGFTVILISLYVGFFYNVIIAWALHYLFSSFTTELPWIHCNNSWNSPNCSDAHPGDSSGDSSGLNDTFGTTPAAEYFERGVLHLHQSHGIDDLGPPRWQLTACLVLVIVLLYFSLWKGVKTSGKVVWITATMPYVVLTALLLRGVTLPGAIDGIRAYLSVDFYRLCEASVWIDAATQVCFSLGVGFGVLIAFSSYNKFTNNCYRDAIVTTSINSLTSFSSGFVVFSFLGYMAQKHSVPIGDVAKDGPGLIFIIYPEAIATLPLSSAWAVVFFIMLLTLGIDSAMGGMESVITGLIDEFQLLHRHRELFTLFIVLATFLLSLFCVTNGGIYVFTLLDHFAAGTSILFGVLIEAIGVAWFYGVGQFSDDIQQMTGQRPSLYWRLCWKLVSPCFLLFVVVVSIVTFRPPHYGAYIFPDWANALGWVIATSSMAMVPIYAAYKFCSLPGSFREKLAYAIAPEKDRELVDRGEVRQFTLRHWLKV
Chain of D(2) dopamine receptor (Homo sapiens) (P14416 whole entry): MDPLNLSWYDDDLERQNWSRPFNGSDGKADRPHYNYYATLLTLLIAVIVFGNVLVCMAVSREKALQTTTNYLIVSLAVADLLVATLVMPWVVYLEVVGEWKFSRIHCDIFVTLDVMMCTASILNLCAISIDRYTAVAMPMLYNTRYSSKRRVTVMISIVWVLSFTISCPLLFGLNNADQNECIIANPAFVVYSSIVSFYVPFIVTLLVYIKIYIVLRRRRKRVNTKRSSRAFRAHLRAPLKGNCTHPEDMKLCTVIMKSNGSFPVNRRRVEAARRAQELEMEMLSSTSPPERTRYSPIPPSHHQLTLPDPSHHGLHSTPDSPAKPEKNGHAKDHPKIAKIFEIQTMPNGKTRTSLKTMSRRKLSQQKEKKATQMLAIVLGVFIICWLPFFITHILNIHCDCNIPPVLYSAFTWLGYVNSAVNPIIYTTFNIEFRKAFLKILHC
Chain of 5-hydroxytryptamine receptor 1B (Homo sapiens) (P28222 whole entry): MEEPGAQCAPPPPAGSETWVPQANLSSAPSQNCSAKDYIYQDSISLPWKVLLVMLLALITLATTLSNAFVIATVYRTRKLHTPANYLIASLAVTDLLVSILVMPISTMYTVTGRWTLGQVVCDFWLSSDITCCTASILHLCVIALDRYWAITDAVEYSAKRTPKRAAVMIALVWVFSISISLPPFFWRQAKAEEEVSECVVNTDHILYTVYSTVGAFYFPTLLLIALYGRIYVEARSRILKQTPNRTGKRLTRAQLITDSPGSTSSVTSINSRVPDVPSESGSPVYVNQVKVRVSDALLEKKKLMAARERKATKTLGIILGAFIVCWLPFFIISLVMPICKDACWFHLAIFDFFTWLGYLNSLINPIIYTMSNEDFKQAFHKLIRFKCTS
Chain of D(3) dopamine receptor (Homo sapiens) (P35462 whole entry): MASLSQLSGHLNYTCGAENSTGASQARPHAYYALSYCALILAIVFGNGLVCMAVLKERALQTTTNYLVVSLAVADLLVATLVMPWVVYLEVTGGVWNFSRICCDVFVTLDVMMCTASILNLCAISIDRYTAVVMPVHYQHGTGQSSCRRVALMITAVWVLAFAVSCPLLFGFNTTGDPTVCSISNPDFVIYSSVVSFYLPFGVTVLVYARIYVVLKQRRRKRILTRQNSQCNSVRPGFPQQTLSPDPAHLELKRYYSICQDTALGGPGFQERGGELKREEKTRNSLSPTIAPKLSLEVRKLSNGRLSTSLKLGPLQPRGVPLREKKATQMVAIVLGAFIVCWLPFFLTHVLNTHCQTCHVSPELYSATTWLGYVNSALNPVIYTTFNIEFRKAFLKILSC
Chain of Histamine H1 receptor (Cavia porcellus) (P31389 whole entry): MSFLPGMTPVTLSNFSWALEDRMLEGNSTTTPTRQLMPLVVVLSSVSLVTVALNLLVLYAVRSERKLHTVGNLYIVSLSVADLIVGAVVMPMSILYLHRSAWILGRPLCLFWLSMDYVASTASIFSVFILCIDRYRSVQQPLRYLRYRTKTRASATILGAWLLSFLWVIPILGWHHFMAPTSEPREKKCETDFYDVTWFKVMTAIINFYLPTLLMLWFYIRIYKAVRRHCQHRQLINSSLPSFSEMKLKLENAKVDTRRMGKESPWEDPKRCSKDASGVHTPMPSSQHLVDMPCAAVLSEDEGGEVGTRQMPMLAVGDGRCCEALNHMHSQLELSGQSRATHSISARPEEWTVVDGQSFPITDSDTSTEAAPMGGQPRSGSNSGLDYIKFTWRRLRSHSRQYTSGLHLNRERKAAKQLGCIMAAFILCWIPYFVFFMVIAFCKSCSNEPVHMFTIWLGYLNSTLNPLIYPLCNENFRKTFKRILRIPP
Chain of D(1A) dopamine receptor (P21728 whole entry): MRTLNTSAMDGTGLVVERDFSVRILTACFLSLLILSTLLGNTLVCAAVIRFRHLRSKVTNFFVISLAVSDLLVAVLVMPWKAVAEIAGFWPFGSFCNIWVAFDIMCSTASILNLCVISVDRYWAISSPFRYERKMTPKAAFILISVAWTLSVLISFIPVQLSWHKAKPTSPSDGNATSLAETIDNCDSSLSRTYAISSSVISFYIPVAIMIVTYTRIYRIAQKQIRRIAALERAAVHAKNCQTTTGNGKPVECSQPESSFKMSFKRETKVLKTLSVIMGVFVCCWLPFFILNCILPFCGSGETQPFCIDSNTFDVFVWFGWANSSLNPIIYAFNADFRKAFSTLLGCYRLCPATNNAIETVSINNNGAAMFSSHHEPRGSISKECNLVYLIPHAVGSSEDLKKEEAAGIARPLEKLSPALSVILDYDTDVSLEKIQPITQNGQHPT
Chain of Sodium-dependent noradrenaline transporter (P23975 whole entry): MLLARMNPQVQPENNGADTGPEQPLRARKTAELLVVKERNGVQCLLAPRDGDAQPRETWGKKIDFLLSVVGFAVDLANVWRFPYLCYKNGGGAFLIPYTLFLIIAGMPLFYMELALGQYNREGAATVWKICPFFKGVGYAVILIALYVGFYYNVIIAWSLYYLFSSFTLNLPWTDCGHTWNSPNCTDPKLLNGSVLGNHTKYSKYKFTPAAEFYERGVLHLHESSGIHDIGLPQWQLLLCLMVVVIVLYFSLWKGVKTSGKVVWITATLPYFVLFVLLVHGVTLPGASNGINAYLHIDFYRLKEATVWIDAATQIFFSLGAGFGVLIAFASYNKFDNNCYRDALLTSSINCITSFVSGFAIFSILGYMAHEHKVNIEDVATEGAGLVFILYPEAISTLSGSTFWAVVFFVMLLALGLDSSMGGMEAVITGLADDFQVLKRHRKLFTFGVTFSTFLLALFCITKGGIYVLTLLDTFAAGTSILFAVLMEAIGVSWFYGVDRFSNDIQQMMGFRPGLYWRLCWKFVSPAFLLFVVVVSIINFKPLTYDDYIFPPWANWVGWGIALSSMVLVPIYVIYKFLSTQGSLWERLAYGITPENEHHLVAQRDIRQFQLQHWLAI

SMILES | inhibition [1] | inhibition [2] | inhibition (D(1A) dopamine receptor) | inhibition [3] | Activity (Mus musculus [4]) | inhibition [5] | inhibition [6] | inhibition [7] | inhibition [8] | inhibition [9] | IC50 [10] | Activity (Mus musculus [11]) | IC50 [12] | Activity (Mus musculus [13]) | IC50 [14] | inhibition [15]
COc1ccc2cc(C(O)CCN3CC=C(Cc4ccccc4)CC3)ccc2c1Cl (racemic) | 12.9% | 11.3% | 27.1% | 10.6% | 42% | 57.8% | 0.5% | -0.9% | 10.2% | -0.5% | 265 nM | Non-toxic | 346 nM | 21% | 420 nM | 46.7%
OC(CCN1CC=C(Cc2ccccc2)CC1)c1cc2ccccc2s1 (racemic) | 6.5% | 1.2% | 85.6% | 0.1% | 21% | 31.2% | 10.6% | 53.7% | – | 10.8% | 255 nM | Non-toxic | 491 nM | 14% | 327 nM | 41.2%
OC(CCN1CCC(O)(Cc2ccccc2)CC1)c1ccc(Cl)c(Cl)c1 (racemic) | 16.5% | 4.6% | 47.9% | 12.5% | 42% | 34.2% | 14.1% | 14.8% | 9.7% | 19.2% | 337 nM | Non-toxic | 564 nM | 33% | 265 nM | 15.3%
OC(CCN1CC=C(Cc2ccccc2)CC1)c1ccc(Cl)c(Cl)c1 (racemic) | 7.9% | 10.3% | 33.3% | 31.2% | 51% | 10.7% | 25.1% | 1.9% | 0.6% | 31.4% | 425 nM | Non-toxic | 689 nM | 24% | 178 nM | 58.9%
OC(CCN1CC=C(Cc2ccccc2)CC1)c1csc2ccccc12 (racemic) | 3.7% | 3.5% | 35.6% | 45.3% | 51% | 4.3% | 8.3% | 16.8% | 6.5% | 4.3% | 171 nM | Non-toxic | 566 nM | 32% | 385 nM | 33.4%
